Consider 4 compounds from article PMC4971946 (Pharmacognosy Magazine, 2016).

The experiment has as its target rat intestinal sucrase (Rattus norvegicus, UniProt P23739). The experiment can be described thus: Assay of sucrase inhibitory activity. Type of experiment: biochemical. Summed up: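 Rat intestinal sucrase-isomaltase prepared by Dahlqvist's method. Enzyme preincubated 10 min at 37°C with test sample (25–200 µg/ml, maleate buffer pH 6.0); reaction started with 60 mM sucrose solution, stopped after 30 min with 3,5-dinitrosalicylic acid reagent, boiled 5 min, A540 read. % inhibition relative to untreated-enzyme control lacking sample; three experiments.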

Chain of rat intestinal sucrase (P23739 whole entry): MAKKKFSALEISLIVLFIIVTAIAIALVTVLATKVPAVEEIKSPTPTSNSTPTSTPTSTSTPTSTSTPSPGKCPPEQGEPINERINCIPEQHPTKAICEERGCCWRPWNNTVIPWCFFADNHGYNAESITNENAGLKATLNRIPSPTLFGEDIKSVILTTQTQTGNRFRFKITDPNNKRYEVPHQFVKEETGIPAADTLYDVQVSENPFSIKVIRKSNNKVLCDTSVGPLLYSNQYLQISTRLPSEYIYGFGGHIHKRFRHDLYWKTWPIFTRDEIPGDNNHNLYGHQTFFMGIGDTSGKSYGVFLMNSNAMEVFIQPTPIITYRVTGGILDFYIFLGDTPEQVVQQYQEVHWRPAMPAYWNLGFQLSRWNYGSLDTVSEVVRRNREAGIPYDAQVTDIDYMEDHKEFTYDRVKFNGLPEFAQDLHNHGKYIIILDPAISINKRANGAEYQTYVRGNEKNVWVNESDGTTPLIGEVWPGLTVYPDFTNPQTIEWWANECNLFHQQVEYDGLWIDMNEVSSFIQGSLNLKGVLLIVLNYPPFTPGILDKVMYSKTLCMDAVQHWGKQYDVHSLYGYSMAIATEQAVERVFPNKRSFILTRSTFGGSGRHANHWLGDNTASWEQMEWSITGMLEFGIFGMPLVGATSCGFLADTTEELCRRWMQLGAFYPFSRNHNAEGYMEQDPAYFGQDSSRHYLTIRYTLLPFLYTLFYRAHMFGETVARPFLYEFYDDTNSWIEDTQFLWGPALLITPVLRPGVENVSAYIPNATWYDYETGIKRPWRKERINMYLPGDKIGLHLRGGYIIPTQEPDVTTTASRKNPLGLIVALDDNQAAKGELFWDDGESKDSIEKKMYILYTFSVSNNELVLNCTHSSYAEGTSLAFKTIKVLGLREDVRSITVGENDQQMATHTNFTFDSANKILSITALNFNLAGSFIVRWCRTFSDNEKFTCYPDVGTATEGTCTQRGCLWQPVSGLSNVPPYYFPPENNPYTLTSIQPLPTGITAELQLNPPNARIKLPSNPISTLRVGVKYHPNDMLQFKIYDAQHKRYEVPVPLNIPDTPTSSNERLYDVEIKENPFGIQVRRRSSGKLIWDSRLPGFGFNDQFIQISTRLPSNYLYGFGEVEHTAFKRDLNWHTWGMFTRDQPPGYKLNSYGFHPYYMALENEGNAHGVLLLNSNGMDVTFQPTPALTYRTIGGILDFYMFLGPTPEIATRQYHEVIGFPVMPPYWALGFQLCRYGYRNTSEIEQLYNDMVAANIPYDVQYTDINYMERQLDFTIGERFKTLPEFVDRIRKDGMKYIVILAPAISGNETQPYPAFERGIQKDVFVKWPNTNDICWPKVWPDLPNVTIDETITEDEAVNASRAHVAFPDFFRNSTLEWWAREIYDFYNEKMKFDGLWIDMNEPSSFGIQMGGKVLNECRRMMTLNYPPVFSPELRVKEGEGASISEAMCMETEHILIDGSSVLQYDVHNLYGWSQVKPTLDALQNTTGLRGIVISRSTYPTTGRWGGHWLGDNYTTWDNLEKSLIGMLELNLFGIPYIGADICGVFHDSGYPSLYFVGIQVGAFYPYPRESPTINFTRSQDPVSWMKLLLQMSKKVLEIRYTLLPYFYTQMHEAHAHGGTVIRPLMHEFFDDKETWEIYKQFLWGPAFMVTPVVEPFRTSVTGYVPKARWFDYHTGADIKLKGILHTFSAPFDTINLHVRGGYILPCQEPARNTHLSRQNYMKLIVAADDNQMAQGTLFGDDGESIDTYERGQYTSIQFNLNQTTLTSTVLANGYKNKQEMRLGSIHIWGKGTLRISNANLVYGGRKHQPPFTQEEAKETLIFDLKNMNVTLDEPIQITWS

In the case of `O=C1O[C@H]2[C@H](O)[C@@H](CO)OC(O)[C@@H]2OC(=O)c2cc(O)c(O)c(O)c2-c2c1cc(O)c(O)c2O` (stereo partly drawn) [Compound 2, 2,3-hexahydroxydiphenoyl-(α/β)-D-^4C1-glucopyranose], the “sucrase inhibitory activity IC50” value (rat intestinal sucrase, in vitro) amounted to 195.62 µg/mL.

The compound `O=c1c(O[C@@H]2O[C@@H](CO)[C@H](O)[C@H]2O)c(-c2ccc(O)c(O)c2)oc2cc(O)cc(O)c12` [Compound 3, avicularin] had an IC50 of 217 µM.

The compound `O=C1OC[C@H]2OC(=O)c3cc(O)c(O)c(O)c3-c3c(O)c(O)c(O)c4c3C(=O)O[C@H]([C@H]3OC(=O)c5c-4c(O)c(O)c(O)c5[C@H]3O)[C@@H]2OC(=O)c2cc(O)c(O)c(O)c2-c2c1cc(O)c(O)c2O` [Compound 4, castalagin] had an IC50 of 148 µM.

In turn, `O=c1c(O[C@@H]2O[C@H](CO)[C@@H](O)[C@H](O)[C@H]2O)c(-c2ccc(O)c(O)c2)oc2cc(O)cc(O)c12` [Compound 5, quercetin-3-O-glucoside] had an IC50 of 194 µM.

The term IC50 denotes the concentration needed to halve the response being measured.
